From BindingDB's records for doi:10.1016/j.bmc.2016.09.019 (Florida A&M University, 2016)

Columns and labels:
[1] = target: T1, 5-hydroxytryptamine receptor 2C (Homo sapiens, UniProt P28335); test: Displacement of [3H]-mesulergine from human 5-HT2C receptor by liquid scintillation counting method
T1 sequence (P28335 whole entry): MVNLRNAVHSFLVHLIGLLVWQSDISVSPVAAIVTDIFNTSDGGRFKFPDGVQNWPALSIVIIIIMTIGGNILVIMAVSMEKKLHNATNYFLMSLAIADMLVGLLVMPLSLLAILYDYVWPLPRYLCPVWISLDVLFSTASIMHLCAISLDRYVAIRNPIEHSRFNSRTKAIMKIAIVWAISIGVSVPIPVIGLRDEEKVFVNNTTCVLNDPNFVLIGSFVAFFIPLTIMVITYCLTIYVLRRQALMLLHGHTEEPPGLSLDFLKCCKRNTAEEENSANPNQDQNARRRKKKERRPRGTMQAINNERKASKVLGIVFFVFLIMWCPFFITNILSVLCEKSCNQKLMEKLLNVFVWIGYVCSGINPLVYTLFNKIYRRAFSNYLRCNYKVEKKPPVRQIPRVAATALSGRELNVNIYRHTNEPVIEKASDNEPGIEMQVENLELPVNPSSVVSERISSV
Procedure, shortened: (§1)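 Binding assays run by the NIMH Psychoactive Drug Screening Program (PDSP) using its previously reported methods and radioligands. Affinity is given as Ki.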

[2] = target: 5-hydroxytryptamine receptor 7 (Homo sapiens, UniProt P34969); test: Displacement of [3H]-LSD from human 5-HT7 receptor by liquid scintillation counting method
Histamine H1 receptor = Histamine H1 receptor (Homo sapiens, UniProt P35367); test: Displacement of [3H]-pyrilamine from human histamine H1 receptor by liquid scintillation counting method; procedure, shortened: as §1
Histamine H1 receptor, sequence (P35367 whole entry): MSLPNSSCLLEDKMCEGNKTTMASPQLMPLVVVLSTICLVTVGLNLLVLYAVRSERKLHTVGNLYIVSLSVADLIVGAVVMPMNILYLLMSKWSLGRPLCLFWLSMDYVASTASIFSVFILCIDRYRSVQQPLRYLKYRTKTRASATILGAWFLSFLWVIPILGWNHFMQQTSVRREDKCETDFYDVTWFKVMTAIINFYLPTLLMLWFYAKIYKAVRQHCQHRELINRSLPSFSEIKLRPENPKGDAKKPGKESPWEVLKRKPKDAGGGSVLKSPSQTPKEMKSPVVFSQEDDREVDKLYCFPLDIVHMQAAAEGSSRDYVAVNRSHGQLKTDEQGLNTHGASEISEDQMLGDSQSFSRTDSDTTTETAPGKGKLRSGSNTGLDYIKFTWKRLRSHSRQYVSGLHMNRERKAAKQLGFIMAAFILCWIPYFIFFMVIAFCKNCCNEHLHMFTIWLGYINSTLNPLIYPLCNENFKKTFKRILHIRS

5-hydroxytryptamine receptor 7, sequence (P34969 whole entry): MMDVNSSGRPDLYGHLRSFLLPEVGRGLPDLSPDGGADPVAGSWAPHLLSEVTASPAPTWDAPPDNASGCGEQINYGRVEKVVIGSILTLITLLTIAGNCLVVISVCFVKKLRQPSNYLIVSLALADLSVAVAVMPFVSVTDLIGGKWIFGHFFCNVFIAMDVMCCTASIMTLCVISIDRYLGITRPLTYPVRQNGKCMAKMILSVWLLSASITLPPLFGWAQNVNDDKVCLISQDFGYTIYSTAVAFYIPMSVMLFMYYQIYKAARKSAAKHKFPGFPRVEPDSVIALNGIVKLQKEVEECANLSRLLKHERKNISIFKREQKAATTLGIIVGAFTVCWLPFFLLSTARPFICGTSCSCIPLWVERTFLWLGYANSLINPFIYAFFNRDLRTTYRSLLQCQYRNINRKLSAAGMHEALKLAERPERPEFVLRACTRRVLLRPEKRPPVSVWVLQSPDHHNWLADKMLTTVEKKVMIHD

Ki [1]: 2040 nM
Ki [2]: 501 nM
Ki (Histamine H1 receptor): 1000 nM
SMILES: Clc1ccc(C(=[C][C][C]N2[C][C]c3ccccc3[C]2)c2ccc(Cl)cc2)cc1
